# Results published in ChEMBL document CHEMBL4396943, “The tetrahydroxanthone-dimer phomoxanthone A is a strong inducer of apoptosis in cisplatin-resistant solid cancer cells” (Bioorg Med Chem, 2019).
# The source made the active and inactive calls. The calls are words filed in the database; no cut-off is given here.
# Key:
# [1] = test system: J82; experiment: Cell cycle arrest in human J82 cells assessed as accumulation at G1 phase at 5 uM incubated for 24 hrs by propidium iodide staining based flow cytometry (reference value: 69.6%); type: functional
# Procedure, shortened: (§1)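 After 24 h exposure, cells washed in ice-cold PBS. About 2 million cells fixed in cold 70% ethanol at −20 °C for at least 24 h. Stained with 0.1% Triton X-100, 200 µg/ml RNase A and 20 µg/ml propidium iodide in PBS, 15 min at 37 °C in the dark. DNA content read by flow cytometry with doublet discrimination. Medium as untreated control, paclitaxel as G2/M control. Three independent experiments.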
# [2] = test system: A2780cisR; experiment: Antiproliferative activity against human A2780cisR cells assessed as reduction in cell viability incubated for 24 hrs by MTT assay; type: functional, cell-based
# Procedure, shortened: (§2)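 Cells seeded overnight in 96-well plates, then exposed to increasing concentrations (compound dissolved in DMSO, diluted in medium) for the stated time. MTT (5 mg/ml in PBS) added for 15 min, formazan dissolved in DMSO, absorbance read at 544 nm minus 690 nm background. IC50 = concentration giving 50% signal decrease. At least three independent experiments in triplicate.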
# [3] = test system: J82; experiment: Cell cycle arrest in cisplatin resistant human J82 cells assessed as accumulation at G1 phase at 1 uM incubated for 24 hrs by propidium iodide staining based flow cytometry (reference value: 78.1%); type: functional; procedure, shortened: as §1
# [4] = test system: A2780; experiment: Induction of apoptosis in human A2780 cells assessed as accumulation in subG1 phase incubated for 24 hrs by propidium iodide staining based flow cytometry (reference value: 10%); type: functional
# Procedure, shortened: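 Cells plated in 24-well plates (about 100,000/well) for one day, then treated 24 h. Where used, caspase inhibitor Q-VD-OPh (20 µM) was added 1 h before. Cells lysed in hypotonic buffer (0.1% sodium citrate, 0.1% Triton X-100, 100 µg/ml propidium iodide) overnight at 4 °C in the dark. Sub-G1 fraction read by flow cytometry. Medium control, cisplatin positive control.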
# [5] = test system: A2780; experiment: Cell cycle arrest in human A2780 cells assessed as accumulation at G1 phase at 1 uM incubated for 24 hrs by propidium iodide staining based flow cytometry (reference value: 61.8%); type: functional; procedure, shortened: as §1
# [6] = test system: K562; experiment: Antiproliferative activity against human K562 cells assessed as reduction in cell viability incubated for 72 hrs by MTT assay; type: functional, cell-based; conditions: K562, 72 h; procedure, shortened: as §2
# [7] = test system: A2780; experiment: Cell cycle arrest in human A2780 cells assessed as accumulation at G1 phase at 10 uM incubated for 24 hrs by propidium iodide staining based flow cytometry (reference value: 61.8%); type: functional; procedure, shortened: as §1
# [8] = test system: A2780cisR; experiment: Ratio of IC50 for antiproliferative activity in human A2780cisR cells assessed as reduction in cell viability incubated for 24 hrs by MTT assay to IC50 for antiproliferative activity in human A2780cisR cells assessed as reduction in cell viability incubated for 72 hrs by MTT assay; type: functional
# Procedure, shortened: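 MTT assay as for the viability IC50s (overnight seeding, MTT 15 min, DMSO solubilisation, 544/690 nm), with PXA incubation for 24 h versus 72 h. IC50 is the concentration giving a 50% signal decrease. At least three independent experiments.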
# [9] = test system: KYSE-510; experiment: Antiproliferative activity against human KYSE-510 cells assessed as reduction in cell viability incubated for 72 hrs by MTT assay; type: functional, cell-based; conditions: KYSE-510, 72 h; procedure, shortened: as §2
# [10] = test system: A2780cisR; experiment: Induction of apoptosis in human A2780cisR cells assessed as nuclear condensation by measuring reduced size and increased intensity of nuclei at 10 uM incubated for 24 hrs by hoechst 33342 staining based fluorescence microscopy; type: functional, cell-based
# [11] = Antiproliferative activity against human Cal27CisR cells assessed as reduction in cell viability incubated for 72 hrs by MTT assay; type: functional, cell-based; procedure, shortened: as §2
# [12] = test system: A2780; experiment: Induction of apoptosis in human A2780 cells assessed as nuclear condensation by measuring reduced size and increased intensity of nuclei at 10 uM incubated for 24 hrs by hoechst 33342 staining based fluorescence microscopy; type: functional, cell-based
# [13] = test system: A2780cisR; experiment: Reduction of H2O2-induced ROS generation in human A2780cisR cells at 316 nM incubated for 18 hrs by H2DCFDA staining based flow cytometry; type: functional, cell-based
# Procedure, shortened: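 Cells plated overnight in growth medium (approx. 150,000 cells/well), exposed to compound for 18 h. Then washed with PBS and moved to phenol red-free RPMI-1640 without FBS or antibiotics. Loaded with 10 µM H2DCF-DA, 30 min, 37 °C, dark. One aliquot then given 250 µM H2O2 for 1 h at 37 °C in the dark. DCF fluorescence read by flow cytometry; three independent experiments.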
# [14] = test system: A2780; experiment: Induction of apoptosis in human A2780 cells assessed as increase in caspase 3 cleavage at 5 uM incubated for 24 hrs by proteome profiler analysis; type: functional, cell-based
# Procedure, shortened: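 A2780 and A2780CisR cells treated 24 h with 5 µM PXA; apoptosis-related proteins profiled with a human apoptosis antibody array following kit instructions.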
# [15] = test system: J82; experiment: Induction of apoptosis in cisplatin resistant human J82 cells assessed as depolarization of mitochondrial membrane potential at 5 to 10 uM incubated for 2 hrs by hoechst 33342 staining based fluorescence microscopy; type: functional
# Procedure, shortened: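 J82CisR cells exposed 2 h, then labelled with TMRE and Hoechst 33342 for 20 min. TMRE signal imaged on a high-content fluorescence imaging platform. Untreated medium control and 20 µM CCCP positive control.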
# [16] = test system: A2780cisR; experiment: Cell cycle arrest in human A2780cisR cells assessed as accumulation at G1 phase at 10 uM incubated for 24 hrs by propidium iodide staining based flow cytometry (reference value: 68.7%); type: functional; procedure, shortened: as §1
# [17] = test system: A2780cisR; experiment: Induction of apoptosis in human A2780cisR cells assessed as depolarization of mitochondrial membrane potential incubated for 2 hrs by TMRE staining based flow cytometry; type: functional, cell-based
# Procedure, shortened: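 Cells seeded overnight; complete medium swapped for FBS-free medium just before treatment to avoid TMRE ester cleavage. Exposure to PXA for 1 h, 2 h or 24 h. TMRE staining 20 min, cells collected by trypsinisation, ΔΨm read by flow cytometry. Medium served as negative control, 20 µM CCCP as positive control. Mean ± SEM reported.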
# [18] = test system: A2780cisR; experiment: Cell cycle arrest in human A2780cisR cells assessed as accumulation at G1 phase incubated for 24 hrs by propidium iodide staining based flow cytometry; type: functional; procedure, shortened: as §1
# [19] = test system: A2780; experiment: Antiproliferative activity against human A2780 cells assessed as reduction in cell viability incubated for 72 hrs by MTT assay; type: functional, cell-based; conditions: A2780, 72 h; procedure, shortened: as §2
# [20] = test system: J82; experiment: Induction of apoptosis in human J82 cells assessed as accumulation in subG1 phase at 5 uM incubated for 24 hrs by propidium iodide staining based flow cytometry relative to control; type: functional
# Procedure, shortened: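 About 100,000 cells/well plated; after one day, treated 24 h. Cells lysed in hypotonic buffer (0.1% sodium citrate, 0.1% Triton X-100, 100 µg/ml propidium iodide) and kept overnight at 4 °C in the dark. Sub-G1 fraction measured by flow cytometry. Medium as control, cisplatin as positive control.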
# [21] = test system: J82; experiment: Induction of apoptosis in human J82 cells assessed as mitochondrial membrane potential at 1 uM incubated for 2 hrs by hoechst 33342 staining based fluorescence microscopy; type: functional, cell-based
# Procedure, shortened: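 J82 cells treated 2 h with PXA, then labelled 20 min with TMRE plus Hoechst 33342. ΔΨm read by high-content fluorescence imaging. Untreated medium and 20 µM CCCP served as controls.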
structure (smiles),measurement,setting,value
CC(=O)OC[C@]12Oc3c(-c4ccc(O)c5c4O[C@@]4(COC(C)=O)C(=C(O)C[C@@H](C)[C@H]4OC(C)=O)C5=O)ccc(O)c3C(=O)C1=C(O)C[C@@H](C)[C@H]2OC(C)=O [PHOMOXANTHONE A],Activity,[1],68%
same,IC50,[2]; read-out: IC50,1880 nM
same,IC50,[2]; read-out: pIC50 (converted),1860 nM
same,Activity,[3],76.3%
same,Activity,[4],70%
same,Activity,[5],63.3%
same,IC50,[6],1860 nM
same,Activity,[7],78.9%
same,Ratio IC50,[8],1.4
same,IC50,[9],760 nM
same,Activity,[10],Active
same,IC50,[11],5620 nM
same,Activity,[12],Active
same,inhibition,[13],inactive
same,Activity,[14],Active
same,Activity,[15],100%
same,Activity,[16],81.1%
same,Activity,[17],Dose-dependent effect
same,IC50,[17],860 nM
same,Activity,[18],Dose-dependent effect
same,IC50,[19]; read-out: IC50,580 nM
same,IC50,[19]; read-out: pIC50 (converted),575 nM
same,Activity,[20],53%
same,Activity,[21],inactive
